Measurements taken from ChEMBL document CHEMBL1926509, “Discovery of pyrazolo[1,5-a]pyridines as p110α-selective PI3 kinase inhibitors” (Bioorg Med Chem, 2012).
Active and inactive are the calls of the source. The calls are words filed in the database; no cut-off is given here.

Tests used:
[1] = target: Ribosomal protein S6 kinase alpha-1 (Homo sapiens) (UniProt Q15418); assay: Inhibition of RSK1 assessed as residual activity at 1 uM
[2] = target: Phosphatidylinositol 4,5-bisphosphate 3-kinase catalytic subunit gamma isoform (Homo sapiens, UniProt P48736); assay: Inhibition of PI3K p110gamma
Outline: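 Recombinant PI3K isoform made in-house, mixed with phosphatidylinositol substrate and inhibitor in 1% DMSO. Lipid kinase buffer (2× stock: 40 mM Tris-HCl pH 7.4, 200 mM NaCl, 1 mM EDTA). Started with ATP/MgCl₂ (5 mM)/[γ-³³P]ATP mix, 1 h at room temperature, stopped with 1 M HCl. Lipids extracted, separated by TLC and read by phosphorimager. Nine concentrations, run twice, IC50s averaged.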

[3] = target: Misshapen-like kinase 1 (Homo sapiens) (UniProt Q8N4C8); assay: Inhibition of MINK1 assessed as residual activity at 10 uM
[4] = Selectivity ratio of IC50 for PI3K p110delta to IC50 for PI3K p110alpha
[5] = target: Insulin receptor (Homo sapiens) (UniProt P06213); assay: Inhibition of IR assessed as residual activity at 10 uM
[6] = target: T1, Phosphatidylinositol 4,5-bisphosphate 3-kinase catalytic subunit alpha isoform (Homo sapiens, UniProt P42336, H1047R); assay: Inhibition of PI3K […] H1047R mutant-mediated PKB phosphorylation at Thr308 in human HCT116 cells after 15 mins by immunoblot analysis; assay type: cell-based, HCT-116
Outline: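 HCT-116 cells in MEM alpha with 10% FBS and penicillin/streptomycin were seeded, grown 1 day, then serum-starved overnight. They were exposed to a range of inhibitor concentrations in DMSO (0.1% final) for 15 min, then stimulated with 500 nM insulin for 5 min. Phospho-PKB (Ser473 or Thr308) was detected by immunoblotting.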

[7] = target: Insulin receptor (Homo sapiens) (UniProt P06213); assay: Inhibition of IR assessed as residual activity at 1 uM
[8] = target: Dual specificity mitogen-activated protein kinase kinase 1 (Homo sapiens) (UniProt Q02750); assay: Inhibition of MKK1 assessed as residual activity at 10 uM
[9] = target: Ribosomal protein S6 kinase alpha-1 (Homo sapiens) (UniProt Q15418); assay: Inhibition of RSK1 assessed as residual activity at 10 uM
[10] = Cytotoxicity against human NZB5 cells expressing wild type p110alpha assessed as inhibition of [3H]thymidine incorporation after 5 days; assay type: functional, cell-based
Outline: (§1)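 Early-passage lab-derived lines in α-MEM with insulin, transferrin, selenite and 5% FBS. Seeded at 1000 cells/well; drug added in 10-fold steps up to 20 µM. Incubated five days under 5% O₂/5% CO₂/90% N₂, with ³H-thymidine (0.04 µCi/well) over the last 6 h. Duplicates per dose; least-squares exponential fit; IC50 is the concentration giving 50% less incorporation.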

[11] = target: Phosphatidylinositol 4,5-bisphosphate 3-kinase catalytic subunit alpha isoform (Homo sapiens, UniProt P42336); details: 100 nM
[12] = Cytotoxicity against human NZOV9 cells expressing p110alpha Y1021C mutant assessed as inhibition of [3H]thymidine incorporation after 5 days; assay type: functional, cell-based; outline: as §1
[13] = target: T1, Phosphatidylinositol 4,5-bisphosphate 3-kinase catalytic subunit alpha isoform; assay: Inhibition of recombinant PI3K p110alpha H1047R mutant using L-alpha-phosphatidylinositol as substrate and [gamma33P]ATP after 60 mins by thin layer chromatographic technique
[14] = test system: Mus musculus; assay: Toxicity in human HCT116 cells xenografted Rag1 knockout mouse assessed as body weight loss at 20 mg/kg, ip qd measured up to day 10; assay type: organism-based, HCT-116; parameters: dose 20 mg/kg, route intraperitoneal; details: in vivo
Outline: (§2)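 Female specific-pathogen-free Rag1−/− mice carrying subcutaneous HCT-116 tumours, given 20 mg/kg ip daily for 14 days in a DMSO/PEG-400/hydroxypropyl-β-cyclodextrin/water vehicle; controls received vehicle; n = 7 per group. Bodyweight recorded daily; mice culled if loss exceeded 20% of starting weight.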

[15] = target: Mitogen-activated protein kinase 14 (Homo sapiens) (UniProt Q16539); assay: Inhibition of p38alpha assessed as residual activity at 10 uM
[16] = Selectivity ratio of IC50 for PI3K p110beta to IC50 for PI3K p110alpha
[17] = test system: Mus musculus; assay: Toxicity in human HCT116 cells xenografted Rag1 knockout mouse assessed as body weight loss at 20 mg/kg, ip qd measured after 10 days relative to untreated control; assay type: organism-based, HCT-116; parameters: dose 20 mg/kg, route intraperitoneal; details: in vivo, 240 h; outline: as §2
[18] = target: T2, Phosphatidylinositol 4,5-bisphosphate 3-kinase catalytic subunit delta isoform (Homo sapiens, UniProt O00329); assay: Inhibition of recombinant PI3K p110delta using L-alpha-phosphatidylinositol as substrate and [gamma33P]ATP after 60 mins by thin layer chromatographic technique
T2 sequence (O00329 whole entry): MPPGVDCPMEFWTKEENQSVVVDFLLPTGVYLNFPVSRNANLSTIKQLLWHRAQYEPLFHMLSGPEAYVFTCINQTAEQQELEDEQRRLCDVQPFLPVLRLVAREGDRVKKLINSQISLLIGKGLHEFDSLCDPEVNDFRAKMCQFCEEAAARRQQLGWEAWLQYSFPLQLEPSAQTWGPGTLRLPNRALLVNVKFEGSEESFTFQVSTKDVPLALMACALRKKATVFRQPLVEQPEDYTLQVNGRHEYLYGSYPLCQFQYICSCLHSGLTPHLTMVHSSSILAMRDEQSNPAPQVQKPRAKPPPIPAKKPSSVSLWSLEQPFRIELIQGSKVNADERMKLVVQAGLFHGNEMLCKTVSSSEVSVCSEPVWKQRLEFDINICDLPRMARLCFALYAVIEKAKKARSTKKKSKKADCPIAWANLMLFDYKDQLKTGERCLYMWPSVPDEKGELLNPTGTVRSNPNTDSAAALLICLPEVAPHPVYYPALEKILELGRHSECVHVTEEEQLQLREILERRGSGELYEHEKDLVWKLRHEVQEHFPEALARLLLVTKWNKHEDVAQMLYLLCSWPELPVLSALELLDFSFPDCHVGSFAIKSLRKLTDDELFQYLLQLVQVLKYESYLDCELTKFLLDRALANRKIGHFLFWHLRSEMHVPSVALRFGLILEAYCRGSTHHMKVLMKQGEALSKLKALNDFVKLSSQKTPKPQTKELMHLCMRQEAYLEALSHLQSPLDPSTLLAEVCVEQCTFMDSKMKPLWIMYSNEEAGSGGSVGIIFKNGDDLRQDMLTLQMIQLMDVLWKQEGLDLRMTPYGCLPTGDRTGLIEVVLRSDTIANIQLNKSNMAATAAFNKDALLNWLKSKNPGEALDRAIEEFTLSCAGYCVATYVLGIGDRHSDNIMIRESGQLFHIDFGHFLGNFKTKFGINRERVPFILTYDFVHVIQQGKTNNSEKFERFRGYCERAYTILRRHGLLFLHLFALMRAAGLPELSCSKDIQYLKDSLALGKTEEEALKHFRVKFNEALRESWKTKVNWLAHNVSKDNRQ
Outline: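 In-house recombinant class Ia PI3K isoform (0.1 µg) with L-α-phosphatidylinositol substrate in lipid kinase buffer (Tris–HCl pH 7.4, NaCl, EDTA), 1% DMSO final. Started with ATP mix (5 mM MgCl₂, 100 µM ATP plus [γ-³³P]ATP), 1 h at room temperature, stopped with 1 M HCl. Lipids extracted in two steps, separated by TLC, read by phosphorimager. Nine inhibitor concentrations; IC50 averaged over two experiments.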

Sequence of Insulin receptor (Homo sapiens) (P06213 28-758 limits assumed): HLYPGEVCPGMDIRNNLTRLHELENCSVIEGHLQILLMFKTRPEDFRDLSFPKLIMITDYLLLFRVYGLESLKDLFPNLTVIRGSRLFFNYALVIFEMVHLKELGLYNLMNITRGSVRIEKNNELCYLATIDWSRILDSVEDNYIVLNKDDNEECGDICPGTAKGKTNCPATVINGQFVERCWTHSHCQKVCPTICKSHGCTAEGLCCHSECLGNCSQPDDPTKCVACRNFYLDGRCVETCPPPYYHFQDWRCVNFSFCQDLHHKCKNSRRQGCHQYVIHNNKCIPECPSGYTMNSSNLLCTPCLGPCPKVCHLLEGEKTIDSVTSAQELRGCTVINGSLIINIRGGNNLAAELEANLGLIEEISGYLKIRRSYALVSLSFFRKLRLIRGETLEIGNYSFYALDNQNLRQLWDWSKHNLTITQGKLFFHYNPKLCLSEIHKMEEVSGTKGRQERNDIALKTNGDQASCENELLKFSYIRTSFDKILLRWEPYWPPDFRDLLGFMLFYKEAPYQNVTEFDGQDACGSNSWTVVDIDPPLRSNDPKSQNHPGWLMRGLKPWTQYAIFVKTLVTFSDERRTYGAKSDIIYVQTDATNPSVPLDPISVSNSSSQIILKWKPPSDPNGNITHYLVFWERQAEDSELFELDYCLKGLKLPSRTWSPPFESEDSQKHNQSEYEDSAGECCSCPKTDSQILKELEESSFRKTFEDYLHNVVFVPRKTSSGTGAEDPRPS
Sequence of Insulin receptor (Homo sapiens) (P06213 763-1382 limits assumed): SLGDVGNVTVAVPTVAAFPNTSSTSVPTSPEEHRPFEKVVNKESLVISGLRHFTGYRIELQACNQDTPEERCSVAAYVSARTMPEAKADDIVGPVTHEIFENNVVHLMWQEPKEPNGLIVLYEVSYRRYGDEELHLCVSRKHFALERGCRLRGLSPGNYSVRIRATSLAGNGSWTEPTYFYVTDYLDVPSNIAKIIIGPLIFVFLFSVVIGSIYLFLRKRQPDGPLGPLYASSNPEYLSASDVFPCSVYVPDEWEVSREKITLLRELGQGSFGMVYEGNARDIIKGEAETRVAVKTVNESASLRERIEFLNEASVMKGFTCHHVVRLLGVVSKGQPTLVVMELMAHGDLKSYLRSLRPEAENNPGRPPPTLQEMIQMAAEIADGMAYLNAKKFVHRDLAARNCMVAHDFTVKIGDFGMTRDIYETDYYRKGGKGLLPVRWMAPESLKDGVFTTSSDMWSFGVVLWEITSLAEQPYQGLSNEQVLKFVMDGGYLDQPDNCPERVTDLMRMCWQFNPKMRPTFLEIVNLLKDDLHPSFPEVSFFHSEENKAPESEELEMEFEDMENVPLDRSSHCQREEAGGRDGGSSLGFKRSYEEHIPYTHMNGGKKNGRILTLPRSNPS
T1 sequence (P42336 whole entry H1047R, canonical isoform): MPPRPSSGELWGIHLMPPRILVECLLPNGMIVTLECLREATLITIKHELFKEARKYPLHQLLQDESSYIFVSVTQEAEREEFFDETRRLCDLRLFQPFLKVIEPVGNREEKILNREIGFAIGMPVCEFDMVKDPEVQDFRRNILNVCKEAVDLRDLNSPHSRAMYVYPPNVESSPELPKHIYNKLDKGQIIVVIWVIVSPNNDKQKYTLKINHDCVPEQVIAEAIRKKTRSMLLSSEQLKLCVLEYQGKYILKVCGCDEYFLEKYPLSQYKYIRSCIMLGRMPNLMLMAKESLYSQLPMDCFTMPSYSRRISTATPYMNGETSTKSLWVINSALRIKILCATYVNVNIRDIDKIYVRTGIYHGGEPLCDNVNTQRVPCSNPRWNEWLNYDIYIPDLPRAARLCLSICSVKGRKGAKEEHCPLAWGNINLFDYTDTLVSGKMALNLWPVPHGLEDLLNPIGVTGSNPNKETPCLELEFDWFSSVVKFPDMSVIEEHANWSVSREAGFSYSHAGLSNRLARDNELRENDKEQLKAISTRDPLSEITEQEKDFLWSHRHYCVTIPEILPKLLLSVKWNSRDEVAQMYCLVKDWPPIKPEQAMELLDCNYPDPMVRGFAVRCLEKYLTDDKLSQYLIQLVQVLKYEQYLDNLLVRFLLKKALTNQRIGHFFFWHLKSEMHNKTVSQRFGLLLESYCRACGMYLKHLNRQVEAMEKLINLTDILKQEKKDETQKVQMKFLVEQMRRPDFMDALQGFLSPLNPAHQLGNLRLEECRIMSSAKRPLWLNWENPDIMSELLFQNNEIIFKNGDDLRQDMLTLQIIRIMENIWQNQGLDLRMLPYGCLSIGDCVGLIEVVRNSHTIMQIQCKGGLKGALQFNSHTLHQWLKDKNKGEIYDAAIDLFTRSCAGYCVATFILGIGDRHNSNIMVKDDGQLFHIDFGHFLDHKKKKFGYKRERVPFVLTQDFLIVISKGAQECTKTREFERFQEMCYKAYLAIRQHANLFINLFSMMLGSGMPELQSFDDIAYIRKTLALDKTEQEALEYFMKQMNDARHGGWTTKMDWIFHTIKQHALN
Sequence of Ribosomal protein S6 kinase alpha-1 (Homo sapiens) (Q15418 whole entry, canonical isoform): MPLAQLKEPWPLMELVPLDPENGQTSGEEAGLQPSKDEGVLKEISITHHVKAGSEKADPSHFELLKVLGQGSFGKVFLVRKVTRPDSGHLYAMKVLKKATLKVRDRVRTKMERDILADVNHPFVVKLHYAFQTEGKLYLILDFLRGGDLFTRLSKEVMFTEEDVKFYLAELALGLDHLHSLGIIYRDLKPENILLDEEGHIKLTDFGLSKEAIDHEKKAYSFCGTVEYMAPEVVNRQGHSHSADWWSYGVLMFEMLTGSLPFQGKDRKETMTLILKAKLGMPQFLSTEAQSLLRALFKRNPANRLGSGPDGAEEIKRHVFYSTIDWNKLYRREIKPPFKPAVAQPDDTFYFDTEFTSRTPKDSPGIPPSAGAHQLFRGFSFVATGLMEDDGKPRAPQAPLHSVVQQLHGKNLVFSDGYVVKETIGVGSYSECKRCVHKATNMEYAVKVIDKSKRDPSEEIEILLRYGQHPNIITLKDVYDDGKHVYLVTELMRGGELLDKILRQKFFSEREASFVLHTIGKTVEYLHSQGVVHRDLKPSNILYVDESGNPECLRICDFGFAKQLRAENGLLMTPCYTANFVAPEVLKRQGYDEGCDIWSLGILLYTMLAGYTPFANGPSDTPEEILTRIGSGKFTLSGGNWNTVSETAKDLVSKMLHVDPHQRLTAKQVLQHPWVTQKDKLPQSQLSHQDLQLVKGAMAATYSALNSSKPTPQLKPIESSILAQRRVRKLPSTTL
Sequence of Dual specificity mitogen-activated protein kinase kinase 1 (Homo sapiens) (Q02750 whole entry): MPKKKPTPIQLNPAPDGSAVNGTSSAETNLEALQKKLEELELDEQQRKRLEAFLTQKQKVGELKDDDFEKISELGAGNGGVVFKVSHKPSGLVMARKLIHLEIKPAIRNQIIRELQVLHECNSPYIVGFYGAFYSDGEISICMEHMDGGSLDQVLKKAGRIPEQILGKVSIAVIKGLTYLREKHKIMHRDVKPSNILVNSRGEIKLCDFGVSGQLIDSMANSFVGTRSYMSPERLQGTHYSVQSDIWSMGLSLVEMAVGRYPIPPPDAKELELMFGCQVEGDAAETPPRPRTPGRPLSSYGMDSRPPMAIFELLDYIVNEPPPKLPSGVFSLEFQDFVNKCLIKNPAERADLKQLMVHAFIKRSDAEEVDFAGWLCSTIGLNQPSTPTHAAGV
Sequence of Misshapen-like kinase 1 (Homo sapiens) (Q8N4C8 whole entry, looked up): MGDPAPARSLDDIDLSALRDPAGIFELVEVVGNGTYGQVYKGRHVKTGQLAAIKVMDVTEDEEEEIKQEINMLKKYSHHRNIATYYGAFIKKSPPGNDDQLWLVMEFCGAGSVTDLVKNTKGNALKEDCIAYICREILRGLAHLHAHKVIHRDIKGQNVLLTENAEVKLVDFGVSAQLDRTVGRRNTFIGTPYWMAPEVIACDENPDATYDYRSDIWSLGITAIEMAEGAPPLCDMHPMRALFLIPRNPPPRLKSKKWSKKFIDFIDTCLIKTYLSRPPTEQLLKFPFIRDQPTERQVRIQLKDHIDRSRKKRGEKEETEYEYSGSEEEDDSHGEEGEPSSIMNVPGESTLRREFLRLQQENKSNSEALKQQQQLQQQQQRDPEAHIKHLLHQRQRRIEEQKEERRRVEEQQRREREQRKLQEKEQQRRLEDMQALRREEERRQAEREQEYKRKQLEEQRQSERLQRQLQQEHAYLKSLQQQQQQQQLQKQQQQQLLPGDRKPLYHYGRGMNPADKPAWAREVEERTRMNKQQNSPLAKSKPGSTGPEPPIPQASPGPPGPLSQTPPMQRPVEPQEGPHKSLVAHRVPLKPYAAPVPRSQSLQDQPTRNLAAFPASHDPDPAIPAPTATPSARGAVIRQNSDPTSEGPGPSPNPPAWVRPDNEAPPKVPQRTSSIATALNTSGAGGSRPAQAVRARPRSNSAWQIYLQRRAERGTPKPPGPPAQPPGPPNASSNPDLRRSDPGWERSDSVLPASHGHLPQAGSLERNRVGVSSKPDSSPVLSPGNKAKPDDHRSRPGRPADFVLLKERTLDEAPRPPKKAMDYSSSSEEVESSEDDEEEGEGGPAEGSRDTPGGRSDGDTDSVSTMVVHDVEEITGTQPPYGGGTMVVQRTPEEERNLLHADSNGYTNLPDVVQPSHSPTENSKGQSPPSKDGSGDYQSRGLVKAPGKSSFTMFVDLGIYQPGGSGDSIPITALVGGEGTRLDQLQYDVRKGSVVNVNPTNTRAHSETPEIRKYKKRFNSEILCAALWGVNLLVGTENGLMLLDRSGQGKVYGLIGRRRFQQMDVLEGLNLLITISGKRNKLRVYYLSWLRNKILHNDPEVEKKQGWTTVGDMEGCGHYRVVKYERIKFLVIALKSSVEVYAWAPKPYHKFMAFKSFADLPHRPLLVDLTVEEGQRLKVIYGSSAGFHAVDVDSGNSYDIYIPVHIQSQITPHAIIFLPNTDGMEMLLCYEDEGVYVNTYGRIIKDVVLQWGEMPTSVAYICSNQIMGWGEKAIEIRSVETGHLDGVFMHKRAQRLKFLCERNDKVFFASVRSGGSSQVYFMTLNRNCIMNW
Sequence of Phosphatidylinositol 4,5-bisphosphate 3-kinase catalytic subunit alpha isoform (Homo sapiens, UniProt P42336) (P42336 whole entry, canonical isoform): as the sequence (P42336 whole entry H1047R, canonical isoform) above, with R1047H counted along it

## Cc1ccc([N+](=O)[O-])cc1S(=O)(=O)N(C)/N=C/c1cnn2ccc(C#N)cc12
[1]
  Activity: 4%
[2]
  IC50: 0.014 µM
[3]
  Activity: 2%
[4]
  Ratio IC50: 50
[5]
  Activity: 42%
[6]
  IC50: 0.026 µM
[7]
  Activity: 55%
[8]
  Activity: 8%
[9]
  Activity: 2%
[10]
  IC50: 0.06 µM
[11]
  inhibition: inactive
[12]
  IC50: 1.4 µM
[13]
  IC50: 0.0005 µM
[14]
  Activity: Non-toxic
[15]
  Activity: 9%
[16]
  Ratio IC50: 50
[17]
  Activity: 15%
[18]
  IC50: 0.049 µM
